The text below walks through data of PMC6489120 (Journal of medicinal chemistry, 2018).

Converted amounts (≈) assume the structure as drawn. Where only a bound is given, the exact number is not on record here.

One series addresses T1, EP300 (Homo sapiens, UniProt Q09472).
T1 sequence (Q09472 1040-1161 limits assumed): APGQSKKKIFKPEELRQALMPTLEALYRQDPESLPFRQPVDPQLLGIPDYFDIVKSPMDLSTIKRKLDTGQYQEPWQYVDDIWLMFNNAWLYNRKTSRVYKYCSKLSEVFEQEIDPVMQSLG
Description: DiscoverX BROMOscan. The note with it: BROMOscan Kd. In kind it is binding.

A short description of series [1]: full pharmacokinetics in mice. The format is in vivo. The note with it: Balb/c, mouse, plasma, po, 25 mg/kg. In a few lines: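 Balb/c mice dosed orally at 25 mg/kg (iv arm 5.0 mg/kg), test compound in 20% (v/v) PCP and 70% (v/v) PBS. Blood taken 0, 5, 15, 30 min and 1, 2, 4, 6, 8, 24 h post-dose and centrifuged; plasma held at −80 °C. Plasma levels by LC−MS/MS (C18, formic acid/CH3CN gradient, positive-ion MRM); parameters by noncompartmental analysis.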

The next series deals with CECR2 (Homo sapiens, UniProt Q9BXF3). The series can be described thus: DiscoverX BROMOscan. To be noted: BROMOscan Kd. In kind it is binding.
The nature of series [2]: animal weight and signs of toxicity in efficacy studies. In kind it is in vivo. To be noted: all the three dose-schedules tested.
The test system of another series is other 371 kinases. The series can be described thus: kinase panel by Reaction Biology. The format is biochemical. The note with it: at 3 µM.
A short description of a further series: aqueous solubility. In kind it is physicochemical. The note with it: aqueous solution.
In another series the target is CREBBP (Homo sapiens, UniProt Q92793). Description: DiscoverX BROMOscan. The format is binding. To be noted: BROMOscan Kd.
Series [3] concerns 23 other non-BET family bromodomain containing proteins. The series can be described thus: DiscoverX BROMOscan, other non-BET bromodomains summary. To be noted: at concentrations of 3–4 µM. The format is binding.
The target of a further series is BRD4 BD1 (Homo sapiens, UniProt O60885). The series can be described thus: fluorescence polarization binding assay, BRD4 BD1. The note with it: relative to compound 24. In a few lines:
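Binding measured by fluorescence polarization against recombinant human BRD4 BD1 (residues 44−168), using the group's previously established FP assay.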
(In general: In fluorescence polarisation assays a small probe gives low polarisation when free and higher when bound to something large.)

CREBBP, sequence (Q92793 1081-1197 limits assumed): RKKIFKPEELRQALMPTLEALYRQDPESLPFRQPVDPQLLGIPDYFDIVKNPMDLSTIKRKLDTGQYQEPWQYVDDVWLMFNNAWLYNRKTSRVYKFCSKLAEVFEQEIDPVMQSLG
CECR2, sequence (Q9BXF3 424-538 limits assumed): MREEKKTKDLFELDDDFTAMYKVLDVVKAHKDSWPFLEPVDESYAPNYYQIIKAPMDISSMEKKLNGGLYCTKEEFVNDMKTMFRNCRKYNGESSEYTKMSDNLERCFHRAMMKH

A word on the Cmax: it is the highest concentration seen after dosing. By solubility is commonly meant the dissolved amount per volume that the medium holds. Low values mean a poorly soluble substance, high ones a readily soluble substance. As for `COc1cc2c(cc1-c1c(C)noc1C)[nH]c1nc(C)nc(Nc3cc(C4CC4)nn3C)c12` [Compound 28, N-(3-Cyclopropyl-1-methyl-1H-pyrazol-5-yl)-7-(3,5-dimethylisoxazol-4-yl)-6-methoxy-2-methyl-9H-pyrimido[4,5-b]indol-4-amine], the “selectivity for BET bromodomains over EP300” value on EP300 is given as over 50 fold. Further, the Cmax in series [1] was 6.4 µM. The “selectivity for BET bromodomains over CRCR2” value at CECR2 is reported as over 50 fold. Further, in series [2], the “other signs of toxicity” value was “does not cause other signs of toxicity” and the weight loss result was “no more than 5%”. In addition, in the series on other 371 kinases, the “inhibition against other 371 kinases” value is on record as “no appreciable inhibition”. In “aqueous solubility” (pH 3, aqueous buffer), this molecule registered a solubility of 19.5 ± 5.5 µM (≈ 8.65 µg/mL). Moreover, in “aqueous solubility” (pH 11, aqueous buffer), the solubility was determined as 14 ± 0.5 µM (≈ 6.21 µg/mL). Besides, at CREBBP, the “selectivity for BET bromodomains over CREBBP” value is reported as over 20 fold. The “binding affinity to 23 other non-BET bromodomain containing proteins” value in series [3] is on record as “no appreciable binding affinity”.
For the molecule `COc1cc2c(cc1-c1c(C)noc1C)[nH]c1nc(C)nc(Nc3c(C)c(C4CC4)nn3C)c12` [Compound 37, N-(3-Cyclopropyl-1,4-dimethyl-1H-pyrazol-5-yl)-7-(3,5-dimethylisoxazol-4-yl)-6-methoxy-2-methyl-9H-pyrimido[4,5-b]indol-4-amine], the “times less potent than 24 in binding to BRD4 BD1” value at BRD4 BD1 is on record as over 5 times.
